Screening results: PubChem BioAssay, several laboratories
Shown are actives, neighbours in structure and some others; about 4.8% of the full set was active somewhere.
pPAFAH FP inh: pPAFAH (human) enzyme inhibition; Q13093; recombinant pPAFAH, FP-rhodamine probe fluorescence polarization; inhibition, % at 3.39 µM; 330,000 tested, 1.5% active;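 active = inhibition above the mean inhibition across the screen plus 3 SD, cut at about 25% in these data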;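 also: inhibitors block binding of the rhodamine activity-based probe so polarization drops; 0% = enzyme with DMSO and 100% = wells lacking pPAFAH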
Target sequence (Q13093 whole entry, looked up): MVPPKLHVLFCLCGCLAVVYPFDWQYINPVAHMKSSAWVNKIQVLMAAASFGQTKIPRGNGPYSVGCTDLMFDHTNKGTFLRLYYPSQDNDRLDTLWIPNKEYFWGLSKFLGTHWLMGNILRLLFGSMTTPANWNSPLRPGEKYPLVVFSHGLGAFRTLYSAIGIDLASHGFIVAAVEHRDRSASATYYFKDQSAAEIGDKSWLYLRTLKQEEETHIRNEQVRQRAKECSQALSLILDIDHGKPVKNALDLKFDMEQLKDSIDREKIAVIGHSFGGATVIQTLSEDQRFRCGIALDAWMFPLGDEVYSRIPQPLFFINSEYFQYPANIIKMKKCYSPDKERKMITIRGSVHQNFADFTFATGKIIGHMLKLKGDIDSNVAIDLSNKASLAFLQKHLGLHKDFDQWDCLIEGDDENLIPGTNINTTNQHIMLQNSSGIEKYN
PAFAH1B2 FP inh: blocks human PAF acetylhydrolase 1b catalytic subunit 2; P68402; recombinant PAFAH1B2, FP-rhodamine activity probe, fluorescence polarization; inhibition, % at 3.39 µM; 340,000 tested, 1.2% active; AID 492953;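 active = inhibition above the mean of all tested compounds plus 3 SD, cut at about 24% in these data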;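 also: 0% = enzyme with DMSO and 100% = wells lacking PAFAH1B2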
PAFAH1B3 FP inh: PAFAH1B3 (human) inhibition. inhibition, % at 3.39 µM. Q15102. 340,000 tested, 0.28% active. recombinant PAFAH1B3, FP-rhodamine probe, fluorescence polarization;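 active = inhibition above the screen-wide average of all tested compounds plus 3 SD, cut at about 25% in these data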;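 also: 0% = enzyme with DMSO only and 100% = wells lacking PAFAH1B3 protein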
NR3A LBD binder: NR3A (human) ligand-binding domain modulation; NR3A LBD differential scanning fluorimetry, Tm shift; 0% = protein alone, 100% = glycine-bound protein; Tm shift relative to glycine control, % at 25 µM; 340,000 tested, 2.5% active;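 active = melting temperature shift of at least 10% of the positive control shift, at one fixed dose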
UCH37 DUB inh: blocks the human deubiquitinase UCH37; inhibition, % (no concentration beside the values); Q9Y5K5; AID 588478; purified proteasome/UCH37, Ub-AMC cleavage fluorescence; 330,000 tested, 0.33% active;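 active = mean inhibition over replicate wells above about 20%, limit read from the data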;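 also: 0% = compound-free wells with enzyme and 100% = wells lacking proteasome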
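Assay system: Proteasome-bound UCH37. Buffer or medium: pH 7.4 Tris-HCl (50 mM) with ovalbumin, ATP-MgCl2, DTT. Incubation: 30 min preincubation with enzyme, 25 min cleavage at room temperature. Measured by: fluorescence, ex 355 nm, em 460 nm. Read-out basis: percent inhibition. Control set: wells without proteasome as full block, compound-free enzyme plus substrate as uninhibited.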
PAFAH2 FP inh: PAFAH2 (human) inhibition | 340,000 tested, 0.99% active | recombinant PAFAH2, FP-rhodamine activity probe, fluorescence polarization | AID 492956 | inhibition, % at 3.39 µM | Q99487;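 active = inhibition above the mean over all tested compounds plus 3 SD, cut at about 30% in these data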;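 also: inhibitors block probe labeling of enzyme so polarization drops; 0% = enzyme with DMSO and 100% = wells lacking PAFAH2 protein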
Numbers without * were called inactive; . = not tested or not shown; ! = a repeat was not active.

SMILES | pPAFAH FP inh | PAFAH1B2 FP inh | PAFAH1B3 FP inh | NR3A LBD binder | UCH37 DUB inh | PAFAH2 FP inh
O=C1OC(Nc2ncccn2)c2ccccc21 (centres undefined) | -5.5 | 3.5 | -2.4 | 0.8 | 3.3 | 4.3
O=C(NN=Cc1cccc(OC(=O)c2cccc(Br)c2)c1)c1ccncc1 | . | . | . | . | 3.4 | .
CCOP(=O)(OCC)C(Nc1ccccc1)c1ccc2c(c1)OCO2 (centres undefined) | 1.9 | 9.4 | 7.2 | 0.5 | -2.7 | 3.7
Cc1cccc(C)c1OCc1cc(C(=O)N2CCN3CCCC3C2)no1 (centres undefined) | . | -1.6 | 7.3 | 12.6* | -1.6 | -3.7
Nc1nonc1-n1nnc(C(=O)N/N=C/c2ccccc2Cl)c1COc1ccc(F)cc1 | -8.1 | -6.0 | -14.1 | 22.8* | . | -32.9
Cc1nn(-c2ccccc2)c(C)c1C=NNC(=O)CSc1nnc(SCc2cccc3ccccc23)s1 | . | . | . | . | 6.6 | .
CCCCNC(=O)c1ccc(CNc2c(N3CCC(C(=O)OCC)CC3)c(=O)c2=O)cc1 | 6.2 | 1.4 | 9.7 | 11.2*! | 1.4 | -2.8
CCOc1ccc(-c2c(C(=O)N/N=C/c3c[nH]c4ccccc34)nnn2-c2nonc2N)cc1 | 1.2 | -1.1 | 4.2 | 32.4* | . | 9.8
O=[N+]([O-])c1ccc(O)c(C=Nc2ccc3oc(Cc4ccc(Cl)cc4)nc3c2)c1 | 46.0* | . | . | . | . | .
O=C(CSc1nc2ccccc2c(=O)n1-c1ccc(Cl)cc1)NN=C/C=C/c1ccccc1[N+](=O)[O-] | . | . | . | . | 7.2 | .
COC(=O)c1cc(S(=O)(=O)NCCc2ccc(C)cc2)c[nH]1 | 11.3 | 5.2 | 2.2 | 1.3 | 4.9 | -1.3
CCC(=O)Nc1ccc(/C(C)=N/NC(=O)c2c(-c3ccccc3Cl)noc2C)cc1 | 4.0 | 6.2 | 4.4 | 11.5* | . | 0.4
CC(C)(Cc1ccc(O)cc1)NC(=O)CC(=O)NN=Cc1ccc([N+](=O)[O-])cc1 | . | . | . | . | 7.2 | .
COc1cccc(/C=C(\C#N)C(=O)NC2CCS(=O)(=O)C2)c1 (centres undefined) | -1.5 | -1.0 | 4.7 | 13.1* | 4.5 | -4.8
O=[N+]([O-])c1cccc(C=NN2CCN(Cc3ccc(Cl)cc3)CC2)c1 | . | . | . | . | -0.4 | .
COc1ccc(-c2coc3c(C)c4oc(=O)c(CC(=O)O)c(C)c4cc23)cc1 | . | 6.8 | 4.9 | -3.7 | -1.0 | 4.0
CCOc1ccc(C(C)C)cc1S(=O)(=O)Nc1ccc(Cl)cn1 | 2.4 | 4.4 | 4.6 | 12.2* | 1.9 | 0.4
Cc1ccc(/C(=N/Nc2nc3ccccc3s2)C2=C(O)c3ccccc3C2=O)cc1 | -8.8 | 18.1 | 25.4 | 19.4* | . | 18.4
Cc1ccc2[nH]c(O)c(N=Nc3ccccc3[N+](=O)[O-])c2c1 | . | -0.4 | 0.3 | 1.3 | . | 5.5
O=C(NN=C1CCSC1)c1cc(Br)ccc1O | . | . | . | . | -13.2 | .
CC(=O)N1CCN(c2ccc(NCc3cccc4ccccc34)cc2)CC1 | 30.7* | -1.3 | 6.2 | -1.2 | . | 5.2
C(=Nn1cnc2ccccc21)c1cccnc1 | . | . | . | . | 8.6 | .
CCCCP(=O)(CCCC)c1ccccc1C(=O)O | 0.0 | 4.2 | -2.7 | 12.2* | -0.9 | -8.4
Cc1cccc(NC(=O)c2ccc(NS(=O)(=O)c3cccc4cccnc34)cc2)c1 | . | -4.2 | 3.8 | 29.5* | . | -10.3
CC(C)NC(=O)c1cc(-n2cnnc2)ccc1Cl | 4.1 | 3.0 | 1.3 | 11.2* | -0.1 | -1.4
SMILES | pPAFAH FP inh | PAFAH1B2 FP inh | PAFAH1B3 FP inh | NR3A LBD binder | UCH37 DUB inh | PAFAH2 FP inh
Cn1ncc2c(Nc3cccc(Cl)c3)nc(Nc3cccc(Cl)c3)nc21 | -16.1 | -5.9 | -1.0 | 31.1* | . | -27.4
Cc1ccc(C2CC2C(=O)NNC(=S)Nc2cccc(Cl)c2)cc1 (centres undefined) | 23.0 | 20.5 | 4.8 | 11.2* | 4.8 | 9.2
CN(C)c1ccc(/C=N/NC(=O)c2nnn(-c3nonc3N)c2CN(C)c2ccccc2)cc1 | 4.7 | 0.6 | 11.8 | 14.8* | . | 4.9
ON=C1CCSc2ccc(F)cc21 | . | . | . | . | -0.7 | .
COc1ccc(CCNC(=O)C/C(C)=N/NC(=O)C23CC4CC(CC(C4)C2)C3)cc1OC | -4.1 | 8.3 | 9.1 | 29.9* | . | 4.9
O=C(NNC(=O)c1ccc(F)c(S(=O)(=O)N2CCOCC2)c1)c1ccc([N+](=O)[O-])cc1 | -2.3 | 3.1 | 8.3 | -4.1 | 6.7 | -6.8
COc1ccc(N(CC(=O)NN=Cc2cccc(OC)c2OC)S(=O)(=O)c2ccccc2)cc1 | . | . | . | . | 1.0 | .
